Shown are actives, neighbours in structure and some others; about 1.8% of the full set was active somewhere.
C8 TRAIL sens – sensitizes caspase-8 expressing cells to TRAIL | inhibition (viability loss, TRAIL sensitization), % at 10 µM | hit rate 1% among 360,000 | NB7+C8 cells + TRAIL, ATPlite viability luminescence | AID 624354;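 active = compounds causing at least 50% loss of cell viability in the single-dose screen, relative to plate controls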
STAT1 inh – reduces IFN-gamma driven STAT1 reporter signal | NIH 3T3 STAT1-luciferase reporter, luminescence | inhibition, % at 5.5 µM | hit rate 0.35% among 200,000 | AID 920;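 active = inhibition above a set limit, the mean inhibition across all tested compounds plus 3 SD, cut at about 34% in these data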
PPC-1+TRAIL kill – PPC-1 cancer cell killing with TRAIL present; hit rate 0.41% among 220,000; PPC-1 cells + TRAIL, ATPLite viability luminescence; cell killing (% activity), % at 4 µM or 5 µM;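 active = cell killing above 50% in the first pass at 4 µM, then a duplicate retest at 5 µM averaging 50% or more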
STAT3 activator – activators of IL-6 induced STAT3 signaling; activation (% of control), % at 5.6 µM; U3A cells, IL-6 STAT3-luciferase reporter, luminescence; 100% = signal with IL-6 EC80 alone; AID 871; hit rate 0.91% among 190,000;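 active = activation above the screen-wide mean of compound activation plus 3 SD, cut at about 130% in these data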
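Detection: reporter luminescence signal / Assay system: STAT1-lacking human U3A cells, STAT3 luciferase reporter / Incubation: compound pre-incubation 1 h before IL-6, then 6 h stimulation at 37 °C / Control set: IL-6-only high control / Read-out: % activation relative to IL-6 control / Probe or stimulus: Interleukin-6, 33 ng/mL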
STAT3 inh – inhibitors of IL-6 induced STAT3 signaling. hit rate 0.89% among 190,000. inhibition, % at 5.5 µM. U3A cells, IL-6 STAT3-luciferase reporter, luminescence; host cell line lacks STAT1;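 active = inhibition above the mean inhibition across all screened compounds plus 3 SD, cut at about 44% in these data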
Hits are given with their value; 0 = inactive; - = not tested or not shown.

SMILES | C8 TRAIL sens | STAT1 inh | PPC-1+TRAIL kill | STAT3 activator | STAT3 inh
CCOC(=O)c1ccc(NC(=O)CN2C(=O)CN(C(C)=O)C2=S)cc1 | 0 | - | - | - | -
COC(=O)c1cccc(NC(=O)c2cc3ccccc3o2)c1 | 50 | - | - | - | -
CCc1cc2c(=O)c(-c3cnn(-c4ccccc4)c3)c(C)oc2cc1OCC(=O)Nc1ccc(F)c(F)c1 | 52 | 0 | 0 | 0 | 0
Nc1ccc(-c2ncc(-c3ccccc3)o2)cc1 | 52.4 | - | - | - | -
Cc1cccc(C2c3[nH]c4ccccc4c3CCN2C(=O)CN2CCOC2=O)n1 (stereo not given) | 0 | 0 | 0 | 134 | 0
Cc1ccc(-c2nnc(-c3ccc4c(c3)OCO4)o2)cc1 | 0 | 0 | 55 | 0 | 0
O=C1C=C(N2CCCCC2)c2ccccc2C1=O | 94 | - | - | - | -
CC(C)(C)c1ccccc1NC(=O)Nc1nc(C(N)Cc2ccc(F)cc2)cs1 (stereo not given) | 0 | - | - | - | -
O=C(CSc1nnc(-c2ccncc2)o1)Nc1cc(F)ccc1F | 0 | - | - | - | -
O=S(=O)(NCc1ccc(C(F)(F)F)cc1)c1ccc(-n2cnnn2)cc1 | 0 | - | - | - | -
CC(C)CC(=O)Nc1ccc2oc(-c3ccncc3)nc2c1 | 0 | 0 | 0 | 0 | 0
Cc1ccc(/C=N/Nc2nnc(Cc3ccccc3)c(=O)[nH]2)o1 | 0 | 0 | 0 | 0 | 0
CS(=O)(=O)NNC(=O)Cn1nnc(-c2ccc(OCc3ccccc3Cl)cc2)n1 | 0 | - | - | - | -
Cc1cnc(NC(=O)CCNC(=O)c2ccccc2Cl)s1 | 0 | 0 | 0 | 0 | 0
O=C1c2ccccc2C(=O)C1(CO)c1ccc(OC(F)F)cc1 | 79 | - | - | - | -
CCCC1NC(=O)c2cc3ccccc3cc2-n2c1nc1cc(F)ccc1c2=O (stereo not given) | 0 | - | - | - | -
O=C(Nc1nc2cc3c(cc2s1)OCCO3)c1cccc(N2C(=O)CCC2=O)c1 | 0 | 0 | 67 | - | -
CCc1ccc(-n2nc3cc(C)c(N)cc3n2)cc1 | 66 | - | - | - | -
Cc1nc2cc(-c3ccccc3)nn2c(N)c1-c1ccccc1 | 66 | - | - | - | -
CCOc1ccc(NS(=O)(=O)c2cccc(C(=O)NCC3(N(C)C)CCCCC3)c2)cc1 | 0 | - | - | - | -
COc1ccc(-c2cc3ccccc3c(=O)o2)cc1 | 53 | - | - | - | -
Cc1ccc(C(C)C)c(OCC(=O)Nc2ccc(N3CCN(S(C)(=O)=O)CC3)cc2)c1 | 0 | 0 | 0 | 133 | 0
CCCCc1c(-c2ccc(F)cc2)ncn1CCc1ccccc1OC | 0 | - | - | - | -
CCCc1cc(=O)[nH]c(SCC(=O)c2c(N)n(C3CC3)c(=O)[nH]c2=O)n1 | 85.2 | - | - | - | -
COC(=O)C1=C(C)NC(C)=C(C(=O)OC)C1c1ccc2ccccc2n1 | 0 | 0 | 0 | 0 | 0
SMILES | C8 TRAIL sens | STAT1 inh | PPC-1+TRAIL kill | STAT3 activator | STAT3 inh
COc1ccc(C(=O)NCCc2nnc3ccc(SCC(=O)NCc4ccccc4)nn23)cc1 | 0 | - | - | - | -
CN(C)c1ccc(N=Nc2ccccc2C(=O)OCC(=O)N2CCCCCC2)cc1 | 55 | 0 | 0 | 0 | 0
NC(=O)c1ccc(NC(=O)Nc2ccc3c(c2)OCO3)cc1 | 0 | - | - | - | -
O=C(Nc1ccc2ccccc2c1)c1ccc(Cl)cc1Cl | 60.9 | - | 0 | - | -
Cc1cc(NC(=O)/C=C/c2ccccc2Cl)n(-c2nc3ccccc3[nH]2)n1 | 74 | 0 | 58 | 0 | 0
COC(=O)CSc1nnc(-c2cccnc2)n1-c1cc(OC)cc(OC)c1 | 0 | 0 | 0 | 0 | 0
Cc1ccc(CONC(=O)c2ccc(Cl)cc2)cc1 | 0 | - | - | - | -
O=C1c2ccccc2C(c2nnnn2Cc2ccccc2)N1CCc1ccccc1F (stereo not given) | 0 | - | - | - | -
COc1ccc(NC(=O)CN(C)C(=O)c2sc3cc(Cl)ccc3c2Cl)cc1 | 0 | - | - | - | -
O=C(Nc1ccc(NC(=O)c2ccccc2F)cn1)c1ccco1 | 54 | - | - | - | -
NC(=S)Cc1nc2n(n1)Cc1ccccc1-2 | 0 | 0 | 0 | 0 | 0
COCCCNC(=O)C[C@@H]1C[C@@]2(C(=O)OC)CCCCC=C2N(Cc2ccc(Cl)cc2Cl)C1=O | 0 | - | - | - | -
COc1cccc(C(=O)Nc2ccc3ccccc3c2)c1 | 0 | - | - | - | -
CC[C@H]1CN2CCc3cc(OC)c(OC)cc3C2C[C@@H]1C[C@H]1NCCc2cc(OC)c(OC)cc21 (stereo not given in full) | 56 | - | - | - | -
O=Cc1c(-c2ccccc2)cc2oc3ccccc3cc1-2 | 51 | - | - | - | -
Cc1cc(C)c(S(=O)(=O)Nc2cc(SCC(=O)O)c(O)c3ccccc23)cc1C | - | 0 | 0 | 135 | 0
COc1ccc(C(C)(NC(C)=O)c2nc(-c3ccccc3OC)cs2)cc1 (stereo not given) | 0 | - | - | - | -
O=C(CC1Sc2ccccc2NC1=O)NNc1cccc(Cl)c1Cl (stereo not given) | 0 | - | - | - | -
COc1ccc(N2C(=O)CC(Sc3nc(C)cc(C)n3)C2=O)cc1OC (stereo not given) | 0 | - | - | - | -
COc1ccc(-c2nnc(NC(=O)c3ccco3)s2)cc1 | 60.4 | - | - | - | -
CCOCc1nc(N)nc(N)c1-c1cccc(Cl)c1 | 56 | - | - | - | -
CCCN(C(=O)Cc1coc2cc(OC)ccc12)C1CCS(=O)(=O)C1 (stereo not given) | 0 | - | - | - | -
CCOc1ncccc1C(=O)Nc1ccc2c(c1)OCCCO2 | 0 | - | - | - | -
CCN1C(=O)/C(=C/c2cccs2)SC1=Nc1ccc(OC)cc1 | 0 | 0 | 0 | 0 | 0
Cc1ccc(NC(=O)c2ccc(OCC3CCCO3)cc2)nc1 (stereo not given) | 0 | - | - | - | -
SMILES | C8 TRAIL sens | STAT1 inh | PPC-1+TRAIL kill | STAT3 activator | STAT3 inh
C=C(C)CSc1nc2ncccc2[nH]1 | 0 | 0 | 0 | 0 | 0
Cc1ccc(/C(N)=N/OC(=O)c2cc(-c3ccccc3)nc3ccccc23)cc1 | 81 | 0 | 0 | 0 | 0
CC[n+]1c(/C=C/c2c[nH]c3ccccc23)ccc2cc(C)ccc21 | - | 58 | 92 | 0 | 59
CCN(CC)C(=O)c1ccc(/C=C/c2c[nH]c3ccccc23)[n+](C)c1 | 0 | 0 | 0 | 0 | 0
COc1ccc(N=C2S/C(=C\c3ccc(Cl)c([N+](=O)[O-])c3)C(=O)N2CCN(C)C)cc1 | 80 | - | - | - | -
O=c1oc2ccccc2c(O)c1Sc1ccc(Cl)cc1 | 0 | - | - | - | -
Nc1nnc(SCC(=O)NNC(=O)c2ccc([N+](=O)[O-])cc2)s1 | 0 | - | - | - | -
COc1ccc(C2(O)C(=O)Nc3ccc(C)cc32)cc1 (stereo not given) | 0 | - | - | - | -
O=S(=O)(c1cc(O)ccc1O)c1cccc2c(S(=O)(=O)c3cc(O)ccc3O)cccc12 | 0 | - | - | - | -
Cc1cc2nc(-c3ccc[nH]c3=O)n(Cc3ccc(F)cc3)c2cc1C | 0 | - | - | - | -
O=C(Cn1c(O)c(/C=C2\C=Nc3ccc(Br)cc32)sc1=O)N1CCCC1 | 0 | 0 | 0 | 0 | 0
Cn1cnc([N+](=O)[O-])c1Sc1nc(N)nc2c1ncn2C1OC(CO)C(O)C1O (stereo not given) | 71 | - | - | - | -
COc1cccc(/C=C/C(=O)c2ccc3c(c2)OCCO3)c1OC | 71.2 | - | - | - | -
OCC1OC(n2ccc3c2ncn2ncnc32)C(O)C1O (stereo not given) | 82 | - | - | - | -
O[C@@H]1CN(CC2CCCCC2)[C@@H](c2ccc(Cl)cc2)C[C@H]1n1cc(-c2ccc(F)cc2)nn1 | 0 | - | - | - | -
